TPT1 inhibitor: inhibitors of Candida albicans tRNA 2'-phosphotransferase TPT1; recombinant caTPT1, FP RNA substrate dephosphorylation; inhibition, % at 5 µM; 300,000 compounds, 0.81% hits;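 active means inhibition above the mean of all tested compounds plus 3 SD, set per screening campaign, cut at about 24% in these data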
CSN inh: inhibitors of human CSN-mediated cullin deneddylation | Q92905 | Purified CSN, SCF-Nedd8-OG deneddylation, fluorescence polarization | inhibition, % at 12.5 µM | 360,000 compounds, 0.38% hits;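 active means pattern-corrected inhibition above about 35%, with an unprinted fluorescence ratio check between 0.5 and 1.5, limit read from the data, passing the limit was not always enough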
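Assay system: HEK293T-derived human Csn5 enzyme; quantity: 0.24 nM enzyme; medium: Tris/NaCl/DTT buffer, pH 7.5; also added: substrate SCFSkp2-Nedd8OG, 10 nM; doses: 12.5 µM compound; schedule: 90 min reaction at room temperature; signal: FP; read-out: % inhibition of substrate cleavage by Csn5; benchmarks: substrate-only high control, full reaction low control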
Rtt109 HAT inh: blocks Candida albicans Rtt109/Vps75 acetyltransferase activity; Q5AAJ8; AID 540336; 330,000 compounds, 0.16% hits; purified Rtt109/Vps75, ThioGlo CoA-SH fluorescence, 4 h; inhibition, % at 34.9 µM;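 active means inhibition of at least 50% in every replicate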
HNF4A DNA FP: change in binding of human HNF4 alpha to DNA; 360,000 compounds, 0.3% hits; P41235; HNF4a-FITC DNA binding, fluorescence polarization, 1 h; activity change, % at 10 µM; in the data active means activity change above about 30%, passing the limit was not always enough
Target sequence (P41235 whole entry, looked up): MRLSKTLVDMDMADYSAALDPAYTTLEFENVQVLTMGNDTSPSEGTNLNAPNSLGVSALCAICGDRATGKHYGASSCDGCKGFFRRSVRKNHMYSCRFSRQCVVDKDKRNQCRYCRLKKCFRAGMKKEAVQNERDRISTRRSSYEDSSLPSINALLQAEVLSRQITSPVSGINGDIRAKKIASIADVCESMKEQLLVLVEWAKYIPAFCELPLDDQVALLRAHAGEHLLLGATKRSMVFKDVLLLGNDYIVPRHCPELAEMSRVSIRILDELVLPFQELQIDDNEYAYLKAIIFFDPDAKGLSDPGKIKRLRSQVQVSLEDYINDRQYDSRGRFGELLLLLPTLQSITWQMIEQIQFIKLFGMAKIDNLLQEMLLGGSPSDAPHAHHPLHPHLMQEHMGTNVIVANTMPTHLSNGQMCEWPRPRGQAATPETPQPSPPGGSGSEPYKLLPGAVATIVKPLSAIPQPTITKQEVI
TPT1 inh confirm: TPT1 (C. albicans) inhibition, confirmation. 2,400 compounds, 74% hits. recombinant caTPT1, fluorescence polarization, RNase T1 coupled. shares compounds with TPT1 inhibitor. AID 2149. inhibition, % at 5 µM;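 active means inhibition above the primary screen limit, the mean inhibition of all tested compounds plus 3 SD, cut at about 25% in these data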
RNase T1 inh: counter-screen for TPT1 inhibitors: inhibitors of Aspergillus oryzae RNase T1. inhibition, % at 5 µM. 2,400 compounds, 83% hits. RNase T1 cleavage, fluorescence polarization, 1536-well. shares compounds with TPT1 inhibitor;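 active means inhibition above the solvent-only control well mean plus 3 SD, limit set per screening run, cut at about 23% in these data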;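 further: inhibitors block cleavage so intact labeled substrate keeps polarization high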
Hits are given with their value; – = inactive; ? = inconclusive; · = not tested or not shown; + = active, no number. An excerpt weighted towards active compounds, which were near 1.2% of everything screened.

SMILES	TPT1 inhibitor	CSN inh	Rtt109 HAT inh	HNF4A DNA FP	TPT1 inh confirm	RNase T1 inh
Cc1ccc(S(=O)(=O)CCC(=O)OCC(=O)c2cc(C)n(C)c2C)cc1	·	–	–	–	·	·
Cc1sc(NC(=O)c2sc3nc4c(C)cccc4cc3c2N)c(C#N)c1C	25.4	–	·	–	29.7	43.3
C=CCN1C(=O)CS/C1=C(\C#N)S(=O)(=O)c1ccc(C)cc1	74.2	–	–	–	–	–
COc1ccc(NC(=O)C(c2ccccc2)n2c(=O)c(-c3ccco3)nc3ccccc32)cc1 (centres undefined)	·	–	·	–	·	·
N#CC1CC(c2ccc([N+](=O)[O-])cc2)=NN1c1ccc([N+](=O)[O-])cc1 (centres undefined)	73.0	–	–	–	91.0	97.3
Cc1cccc(C(=O)Oc2ccccc2/C=N/Nc2ccc([N+](=O)[O-])cc2)c1	39.3	–	–	–	39.0	51.5
COc1ccc(N=Cc2c(OC)ccc3ccccc23)cc1	–	–	–	–	·	·
Cc1cccc(N2CCN(C(=O)c3ccc4c(c3)OCCO4)CC2)c1C	–	–	?	–	·	·
CN(C)S(=O)(=O)c1cccc(-c2nn(-c3ccccc3)cc2/C=C(\C#N)c2nc3ccccc3[nH]2)c1	–	–	–	–	·	·
CCN1/C(=C\C(=S)Nc2ccccc2)Sc2ccccc21	–	–	–	–	·	·
CCOC(=O)c1c(-c2ccccc2)csc1NC(=O)/C(C#N)=C/c1ccc(O)c(OC)c1	178	–	–	–	192	174
CCOC(=O)c1c(/N=C/N(C)C)sc(/C=N/Nc2ccccc2)c1-c1ccc(Cl)cc1	40	–	·	–	29	43
Cn1cccc1/C=C1\SC(=S)N(NC(=O)c2ccccc2Cl)C1=O	87	44	–	69	88	106
CN1/C(=C\C=C2/C(=O)Oc3ccccc3C2=O)C(C)(C)c2ccccc21	98	·	·	·	–	–
COC(=O)c1ccccc1CSc1nsc(/C=C/N(C)C)c1C#N	92	–	–	55	35	48
COc1ccc(O)c(/C=C2/SC(=S)N(Cc3ccccc3)C2=O)c1	93	–	–	–	104	103
Cc1ccc(N/C=C/C(=O)c2ccco2)c(O)c1	29	–	–	–	46	55
Cc1c(Cc2ccccc2)sc(/N=C/c2ccc3ccccc3c2)c1C(N)=O	55.6	–	–	–	–	–
CC[n+]1c(/C=C/Nc2ccccc2)oc2ccccc21	38.4	–	–	–	52.5	64.2
CCN1C(=O)[C@H]2[C@@H](c3ccc(-c4ccccc4)cc3)N3CCCC[C@@]3(C(=O)OC)[C@H]2C1=O	–	–	–	–	·	·
CCOC1=C2[C@@H](CN(S(=O)(=O)c3ccc(C)cc3)[C@H]2c2ccccc2Cl)[C@H]2C(=O)N(C)C(=O)[C@H]2C1	·	–	·	–	·	·
CCc1ccc(/C=C2\Oc3cc(OS(C)(=O)=O)ccc3C2=O)cc1	–	–	–	–	·	·
CC(=O)N1c2ccc(Cl)cc2C2C=CCC2C1c1cccc2ccccc12 (centres undefined)	–	–	–	–	·	·
COc1ccc(-c2cc(C(F)(F)F)c3c(n2)sc2c(O)cc(=O)[nH]c23)c(OC)c1	69	–	–	–	82	85
CN(C)c1ccc(/C=C/C(=O)c2c(O)c3ccccc3oc2=O)cc1	55.2	–	–	–	70.4	79.5
SMILES	TPT1 inhibitor	CSN inh	Rtt109 HAT inh	HNF4A DNA FP	TPT1 inh confirm	RNase T1 inh
Clc1cc(Cl)c2nc(N3CCCCC3)sc2c1	–	–	–	–	·	·
Cc1cc(/C=C(/C#N)c2nc3ccccc3[nH]2)c(C)n1-c1cc(C(=O)O)cc(C(=O)O)c1	·	–	–	–	·	·
COc1ccc(NC(=O)CSc2nc3nc(C)cc(C)c3c(=O)[nH]2)cc1	25.0	–	–	–	–	–
COc1ccc(C2C(C#N)=C3NC(=O)c4c(sc5c4CCCCC5)N3C3=C2C(=O)CC(C)(C)C3)cc1 (centres undefined)	–	–	–	–	·	·
CC(C)CC1NC(=O)N(CC(=O)Nc2ccc(OC(F)F)cc2)C1=O (centres undefined)	·	–	–	–	·	·
COCCN1C(=O)/C(=C/c2ccc(N3CCCC3)cc2C)SC1=S	115.0	–	–	–	99.0	99.9
COc1ccc(C(C#N)=Cc2ccc(OC)c(OC)c2)cc1	·	–	·	–	·	·
O=C(CN1CCCCC1)Nc1ccc(S(=O)(=O)c2ccc(NC(=O)CN3CCCCC3)cc2)cc1	·	–	–	–	·	·
O=C(COc1ccccc1[N+](=O)[O-])N/N=C/c1ccc(O)c([N+](=O)[O-])c1	61	–	–	–	–	–
COc1ccc(N=Cc2sc(O)c3ccccc23)cc1	147.3	–	–	–	119.5	115.7

Screens deposited in PubChem BioAssay by several laboratories.
